Here are results for 2 molecules from ChEMBL document CHEMBL1154183, “Structure-based optimization of potent and selective inhibitors of the tyrosine kinase erythropoietin producing human hepatocellular carcinoma receptor B4 (EphB4)” (J Med Chem, 2009).

Experiment [1] concerns the target Serine/threonine-protein kinase STK11 (Homo sapiens) (UniProt Q15831). Briefly: Inhibition of LKB1 assessed as remaining enzyme activity at 3 uM relative to DMSO. In outline:
(§1)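 Radiometric kinase assay run robotically at room temperature for 30 min. Contained 10 mM magnesium acetate and [γ-33P]ATP (800 cpm/pmol) at 5, 20 or 50 μM, chosen per kinase to be at or below its ATP Km. Reactions were started with MgATP, stopped with orthophosphoric acid and spotted onto P81 filters. Result is mean % activity of duplicates at one inhibitor concentration versus DMSO control.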

The target of experiment [2] is Tyrosine-protein kinase BTK (Homo sapiens) (UniProt Q06187). Description: Inhibition of BTK assessed as remaining enzyme activity at 3 uM relative to DMSO. In outline: (§2)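 Dundee kinase panel, radiometric: [γ-33P]ATP (800 cpm/pmol) at 5, 20 or 50 μM, at or below each kinase's ATP Km; 10 mM magnesium acetate; robotic, room temperature, 30 min. Reactions started with MgATP, stopped with orthophosphoric acid, spotted onto P81 filters. Inhibitor tested at a single concentration; mean % activity of duplicates relative to DMSO control.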

The target in experiment [3] is MAP kinase-activated protein kinase 2 (Homo sapiens) (UniProt P49137). Description: Inhibition of MAPKAPK2 assessed as remaining enzyme activity at 3 uM relative to DMSO. In outline: as §1
The target of experiment [4] is MAP kinase-activated protein kinase 5 (Homo sapiens) (UniProt Q8IW41). Briefly: Inhibition of PRAK assessed as remaining enzyme activity at 3 uM relative to DMSO.
For experiment [5], the target named is Ribosomal protein S6 kinase alpha-1 (Homo sapiens) (UniProt Q15418). Description: Inhibition of RSK1 assessed as remaining enzyme activity at 3 uM relative to DMSO.
Experiment [6] concerns the target Protein kinase C zeta type (Homo sapiens) (UniProt Q05513). Briefly: Inhibition of PKCzeta assessed as remaining enzyme activity at 3 uM relative to DMSO.
Experiment [7] deals with 3-phosphoinositide-dependent protein kinase 1 (Homo sapiens) (UniProt O15530). Description: Inhibition of PDK1 assessed as remaining enzyme activity at 3 uM relative to DMSO.
Experiment [8] deals with Casein kinase I isoform alpha (Homo sapiens) (UniProt P48729). Briefly: Inhibition of CK1 assessed as remaining enzyme activity at 3 uM relative to DMSO. In outline: as §2
In experiment [9] the target is Serine/threonine-protein kinase PAK 6 (Homo sapiens) (UniProt Q9NQU5). Briefly: Inhibition of PAK6 assessed as remaining enzyme activity at 3 uM relative to DMSO. In outline:
as §1

For experiment [10], the target named is Ephrin type-B receptor 3 (Homo sapiens) (UniProt P54753). Description: Inhibition of EPHB3 assessed as remaining enzyme activity at 3 uM relative to DMSO. In outline:
as §2

Experiment [11] has as its target MAP/microtubule affinity-regulating kinase 3 (Homo sapiens) (UniProt P27448). Description: Inhibition of MARK3 assessed as remaining enzyme activity at 3 uM relative to DMSO. In outline: as §1
For experiment [12], the target named is Serine/threonine-protein kinase 26 (Homo sapiens) (UniProt Q9P289). Description: Inhibition of MST4 assessed as remaining enzyme activity at 3 uM relative to DMSO. In a few lines: as §1
The target in experiment [13] is Serine/threonine-protein kinase Chk1 (Homo sapiens) (UniProt O14757). Briefly: Inhibition of CHK1 assessed as remaining enzyme activity at 3 uM relative to DMSO. In a few lines:
as §2

The target of experiment [14] is Mitogen-activated protein kinase 1 (Homo sapiens) (UniProt P28482). Briefly: Inhibition of ERK2 assessed as remaining enzyme activity at 1 uM relative to DMSO. In a few lines:
(§3)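 Radiometric kinase assay run robotically at room temperature for 30 min, linear in time and enzyme. Conditions: 10 mM magnesium acetate, [γ-33P]ATP (800 cpm/pmol) at 5, 20 or 50 μM per kinase, at or below its ATP Km. Started with MgATP and stopped with orthophosphoric acid, then spotted on P81 filters. Reported as mean % activity of duplicates versus DMSO controls.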

The target of experiment [15] is Ribosomal protein S6 kinase alpha-5 (Homo sapiens) (UniProt O75582). Briefly: Inhibition of MSK1 assessed as remaining enzyme activity at 1 uM relative to DMSO. In a few lines:
as §3

Experiment [16] deals with MAP kinase-interacting serine/threonine-protein kinase 1 (Homo sapiens) (UniProt Q9BUB5). Briefly: Inhibition of MNK1 assessed as remaining enzyme activity at 1 uM relative to DMSO. In a few lines: as §1
The target in experiment [17] is Misshapen-like kinase 1 (Homo sapiens) (UniProt Q8N4C8). Description: Inhibition of MINK1 assessed as remaining enzyme activity at 1 uM relative to DMSO. In outline: as §1
The target in experiment [18] is Ephrin type-B receptor 2 (Homo sapiens, UniProt P29323). Briefly: Inhibition of EphB2 by [gamma33-P]ATP based assay. In outline: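 Radiometric [γ-33P]ATP kinase assay against Eph kinases, following a protocol similar to the Mg-acetate/MgATP filter-binding method.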
For experiment [19], the target named is Inhibitor of nuclear factor kappa-B kinase subunit epsilon (Homo sapiens) (UniProt Q14164). Briefly: Inhibition of IKKepsilon assessed as remaining enzyme activity at 1 uM relative to DMSO. In a few lines: as §2
Experiment [20] has as its target Tyrosine-protein kinase SYK (Homo sapiens) (UniProt P43405). Description: Inhibition of SYK assessed as remaining enzyme activity at 1 uM relative to DMSO.
The target in experiment [21] is Bone morphogenetic protein receptor type-1A (Homo sapiens) (UniProt P36894). Briefly: Binding affinity to BMPR1A assessed as percentage of kinase remaining bound to the bead at 1 uM by T7 phage display based binding assay. In a few lines: (§4)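 Competition binding assay run by a contract lab. Each kinase was expressed as a fusion to T7 phage, full-length for small kinases and catalytic domain for large ones. Phage were mixed with an immobilized known kinase inhibitor on streptavidin magnetic beads and with test compound at a single 1 μM. Kinase/phage still bound to the beads was quantified by qPCR and expressed as % of DMSO control.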

Experiment [22] addresses Ribosomal protein S6 kinase beta-1 (Homo sapiens) (UniProt P23443). Briefly: Inhibition of S6K1 assessed as remaining enzyme activity at 1 uM relative to DMSO.
Experiment [23] has as its target Serine/threonine-protein kinase 32B (Homo sapiens) (UniProt Q9NY57). Description: Binding affinity to YANK2 assessed as percentage of kinase remaining bound to the bead at 1 uM by T7 phage display based binding assay. In a few lines: as §4
The target of experiment [24] is Tyrosine-protein kinase Srms (Homo sapiens) (UniProt Q9H3Y6). Description: Binding affinity to SRMS assessed as percentage of kinase remaining bound to the bead at 1 uM by T7 phage display based binding assay. In outline: as §4
For experiment [25], the target named is Rho-associated protein kinase 2 (Homo sapiens) (UniProt O75116). Description: Inhibition of ROCK2 assessed as remaining enzyme activity at 1 uM relative to DMSO.
The target in experiment [26] is Discoidin domain-containing receptor 2 (Homo sapiens) (UniProt Q16832). Description: Binding affinity to DDR2 assessed as percentage of kinase remaining bound to the bead at 1 uM by T7 phage display based binding assay. In a few lines: as §4
The target in experiment [27] is MAP kinase-activated protein kinase 5 (Homo sapiens) (UniProt Q8IW41). Briefly: Inhibition of PRAK assessed as remaining enzyme activity at 1 uM relative to DMSO.
In experiment [28] the target is Serine/threonine-protein kinase SIK3 (Homo sapiens) (UniProt Q9Y2K2). Briefly: Binding affinity to QSK assessed as percentage of kinase remaining bound to the bead at 1 uM by T7 phage display based binding assay. In outline:
as §4

MAP kinase-activated protein kinase 5 (Homo sapiens), sequence (Q8IW41 whole entry): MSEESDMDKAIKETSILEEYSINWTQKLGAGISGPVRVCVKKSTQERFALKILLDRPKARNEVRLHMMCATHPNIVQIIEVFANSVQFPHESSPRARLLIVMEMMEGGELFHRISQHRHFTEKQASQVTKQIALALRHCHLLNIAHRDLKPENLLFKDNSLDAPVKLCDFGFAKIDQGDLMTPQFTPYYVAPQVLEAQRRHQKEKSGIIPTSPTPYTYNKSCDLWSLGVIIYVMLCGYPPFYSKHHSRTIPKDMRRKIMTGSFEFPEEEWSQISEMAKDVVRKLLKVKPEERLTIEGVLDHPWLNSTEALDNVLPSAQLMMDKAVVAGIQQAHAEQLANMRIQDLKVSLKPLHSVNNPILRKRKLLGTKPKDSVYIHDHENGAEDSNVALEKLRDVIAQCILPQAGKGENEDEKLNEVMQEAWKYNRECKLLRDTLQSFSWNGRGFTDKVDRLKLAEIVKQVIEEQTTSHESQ
Mitogen-activated protein kinase 1 (Homo sapiens), sequence (P28482 whole entry): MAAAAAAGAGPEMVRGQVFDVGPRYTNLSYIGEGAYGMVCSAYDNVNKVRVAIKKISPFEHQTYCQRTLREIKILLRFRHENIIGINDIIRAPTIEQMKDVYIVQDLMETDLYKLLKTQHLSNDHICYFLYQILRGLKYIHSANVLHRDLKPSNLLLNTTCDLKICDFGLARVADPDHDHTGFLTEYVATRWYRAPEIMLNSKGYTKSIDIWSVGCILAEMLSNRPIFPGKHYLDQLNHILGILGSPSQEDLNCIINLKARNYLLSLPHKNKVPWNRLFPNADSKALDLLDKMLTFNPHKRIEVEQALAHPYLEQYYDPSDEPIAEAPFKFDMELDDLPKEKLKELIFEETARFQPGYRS
Serine/threonine-protein kinase SIK3 (Homo sapiens), sequence (Q9Y2K2 whole entry, looked up): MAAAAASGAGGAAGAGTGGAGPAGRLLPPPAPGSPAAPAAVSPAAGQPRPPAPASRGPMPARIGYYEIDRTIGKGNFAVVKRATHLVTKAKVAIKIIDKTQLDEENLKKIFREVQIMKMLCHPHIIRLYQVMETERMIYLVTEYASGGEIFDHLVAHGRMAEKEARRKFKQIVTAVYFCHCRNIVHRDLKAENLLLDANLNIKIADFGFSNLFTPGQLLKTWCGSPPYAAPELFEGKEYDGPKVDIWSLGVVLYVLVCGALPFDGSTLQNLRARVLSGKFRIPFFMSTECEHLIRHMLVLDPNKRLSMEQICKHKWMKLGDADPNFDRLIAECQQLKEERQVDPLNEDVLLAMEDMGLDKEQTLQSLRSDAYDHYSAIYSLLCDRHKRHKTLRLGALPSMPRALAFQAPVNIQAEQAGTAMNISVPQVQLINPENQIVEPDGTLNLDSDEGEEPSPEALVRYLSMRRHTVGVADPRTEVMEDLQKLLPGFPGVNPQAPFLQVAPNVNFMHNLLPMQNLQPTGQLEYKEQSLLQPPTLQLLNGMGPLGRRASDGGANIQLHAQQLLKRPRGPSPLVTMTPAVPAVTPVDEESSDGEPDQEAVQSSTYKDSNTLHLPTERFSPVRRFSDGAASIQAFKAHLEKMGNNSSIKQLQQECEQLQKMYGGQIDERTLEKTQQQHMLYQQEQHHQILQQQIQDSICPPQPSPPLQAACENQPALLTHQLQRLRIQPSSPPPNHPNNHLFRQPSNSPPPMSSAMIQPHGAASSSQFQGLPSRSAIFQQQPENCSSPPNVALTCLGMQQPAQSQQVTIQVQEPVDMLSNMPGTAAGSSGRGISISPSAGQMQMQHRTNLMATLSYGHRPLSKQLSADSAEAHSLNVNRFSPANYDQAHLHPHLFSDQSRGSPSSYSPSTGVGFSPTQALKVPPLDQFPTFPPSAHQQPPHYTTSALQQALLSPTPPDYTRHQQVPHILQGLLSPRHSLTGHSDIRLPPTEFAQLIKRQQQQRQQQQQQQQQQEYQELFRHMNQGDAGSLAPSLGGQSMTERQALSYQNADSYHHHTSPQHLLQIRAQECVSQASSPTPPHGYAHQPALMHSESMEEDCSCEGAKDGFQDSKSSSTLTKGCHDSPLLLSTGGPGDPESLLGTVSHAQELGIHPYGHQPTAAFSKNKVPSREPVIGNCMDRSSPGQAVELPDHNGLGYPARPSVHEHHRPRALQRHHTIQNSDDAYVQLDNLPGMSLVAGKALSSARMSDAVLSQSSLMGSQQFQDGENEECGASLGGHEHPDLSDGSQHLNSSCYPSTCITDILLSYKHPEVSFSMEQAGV
Discoidin domain-containing receptor 2 (Homo sapiens), sequence (Q16832 whole entry, the tested form may be a part): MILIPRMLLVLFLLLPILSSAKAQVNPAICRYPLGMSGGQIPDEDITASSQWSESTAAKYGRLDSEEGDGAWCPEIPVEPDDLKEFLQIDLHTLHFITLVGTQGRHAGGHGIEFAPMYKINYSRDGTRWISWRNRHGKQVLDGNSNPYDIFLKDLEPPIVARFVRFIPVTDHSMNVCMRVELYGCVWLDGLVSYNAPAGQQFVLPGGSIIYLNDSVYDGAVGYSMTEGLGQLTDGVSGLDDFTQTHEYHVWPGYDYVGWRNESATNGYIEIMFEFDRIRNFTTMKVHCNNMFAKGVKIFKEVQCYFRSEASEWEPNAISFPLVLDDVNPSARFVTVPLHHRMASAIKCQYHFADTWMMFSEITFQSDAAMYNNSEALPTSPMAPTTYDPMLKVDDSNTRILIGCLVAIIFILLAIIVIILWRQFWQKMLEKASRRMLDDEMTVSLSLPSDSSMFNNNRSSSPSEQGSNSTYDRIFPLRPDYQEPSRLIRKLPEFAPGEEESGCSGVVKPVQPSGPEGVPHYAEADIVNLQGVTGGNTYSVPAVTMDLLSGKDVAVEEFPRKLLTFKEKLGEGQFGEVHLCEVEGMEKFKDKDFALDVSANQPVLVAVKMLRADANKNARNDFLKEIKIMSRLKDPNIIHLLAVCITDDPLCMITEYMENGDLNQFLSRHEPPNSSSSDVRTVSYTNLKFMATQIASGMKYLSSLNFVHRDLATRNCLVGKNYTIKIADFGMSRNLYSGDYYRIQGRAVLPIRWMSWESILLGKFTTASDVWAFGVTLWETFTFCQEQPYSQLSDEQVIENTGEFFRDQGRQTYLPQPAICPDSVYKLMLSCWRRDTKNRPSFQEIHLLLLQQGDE
Serine/threonine-protein kinase STK11 (Homo sapiens), sequence (Q15831 whole entry): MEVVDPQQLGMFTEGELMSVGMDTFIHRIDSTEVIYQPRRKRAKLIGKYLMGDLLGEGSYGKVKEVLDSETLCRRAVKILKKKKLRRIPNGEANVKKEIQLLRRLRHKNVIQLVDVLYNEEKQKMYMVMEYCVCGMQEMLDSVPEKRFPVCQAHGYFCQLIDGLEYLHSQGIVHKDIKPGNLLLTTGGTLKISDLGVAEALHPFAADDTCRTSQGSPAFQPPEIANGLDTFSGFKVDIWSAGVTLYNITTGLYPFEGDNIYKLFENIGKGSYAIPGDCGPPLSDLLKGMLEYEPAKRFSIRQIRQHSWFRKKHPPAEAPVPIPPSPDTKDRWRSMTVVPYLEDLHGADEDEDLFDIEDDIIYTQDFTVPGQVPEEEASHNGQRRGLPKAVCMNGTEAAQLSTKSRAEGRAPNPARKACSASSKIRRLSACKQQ
Tyrosine-protein kinase Srms (Homo sapiens), sequence (Q9H3Y6 whole entry): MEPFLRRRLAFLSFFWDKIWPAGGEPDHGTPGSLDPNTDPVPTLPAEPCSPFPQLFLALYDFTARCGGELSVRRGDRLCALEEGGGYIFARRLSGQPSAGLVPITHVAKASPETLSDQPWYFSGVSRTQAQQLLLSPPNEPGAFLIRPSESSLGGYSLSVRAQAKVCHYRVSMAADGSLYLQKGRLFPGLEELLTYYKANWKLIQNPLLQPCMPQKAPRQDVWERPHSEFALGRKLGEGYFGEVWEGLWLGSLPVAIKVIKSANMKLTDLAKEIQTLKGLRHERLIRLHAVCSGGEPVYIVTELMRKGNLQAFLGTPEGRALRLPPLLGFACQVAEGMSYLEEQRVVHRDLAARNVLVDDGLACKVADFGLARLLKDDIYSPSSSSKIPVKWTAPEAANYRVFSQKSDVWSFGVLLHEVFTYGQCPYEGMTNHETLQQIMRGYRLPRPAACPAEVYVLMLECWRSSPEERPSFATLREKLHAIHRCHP
MAP/microtubule affinity-regulating kinase 3 (Homo sapiens), sequence (P27448 whole entry, looked up): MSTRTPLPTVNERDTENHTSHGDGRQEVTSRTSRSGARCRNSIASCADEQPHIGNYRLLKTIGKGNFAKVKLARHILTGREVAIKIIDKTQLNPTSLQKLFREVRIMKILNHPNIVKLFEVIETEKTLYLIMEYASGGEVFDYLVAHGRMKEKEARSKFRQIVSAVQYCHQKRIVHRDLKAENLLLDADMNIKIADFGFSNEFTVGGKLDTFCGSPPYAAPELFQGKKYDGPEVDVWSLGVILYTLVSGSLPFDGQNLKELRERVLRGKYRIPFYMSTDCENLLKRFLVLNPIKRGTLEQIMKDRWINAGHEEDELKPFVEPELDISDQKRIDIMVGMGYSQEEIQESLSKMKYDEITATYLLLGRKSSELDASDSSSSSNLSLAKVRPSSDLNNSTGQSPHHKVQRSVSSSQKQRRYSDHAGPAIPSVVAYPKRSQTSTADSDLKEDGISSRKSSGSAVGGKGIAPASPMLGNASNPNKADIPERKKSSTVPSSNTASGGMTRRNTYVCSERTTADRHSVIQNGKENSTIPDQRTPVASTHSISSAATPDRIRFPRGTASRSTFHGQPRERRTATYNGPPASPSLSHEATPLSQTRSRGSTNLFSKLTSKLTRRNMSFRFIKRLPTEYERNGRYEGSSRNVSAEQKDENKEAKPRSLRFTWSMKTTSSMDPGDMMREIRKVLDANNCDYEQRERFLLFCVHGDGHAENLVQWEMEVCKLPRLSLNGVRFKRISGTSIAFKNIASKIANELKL
Casein kinase I isoform alpha (Homo sapiens), sequence (P48729 whole entry, looked up, canonical isoform): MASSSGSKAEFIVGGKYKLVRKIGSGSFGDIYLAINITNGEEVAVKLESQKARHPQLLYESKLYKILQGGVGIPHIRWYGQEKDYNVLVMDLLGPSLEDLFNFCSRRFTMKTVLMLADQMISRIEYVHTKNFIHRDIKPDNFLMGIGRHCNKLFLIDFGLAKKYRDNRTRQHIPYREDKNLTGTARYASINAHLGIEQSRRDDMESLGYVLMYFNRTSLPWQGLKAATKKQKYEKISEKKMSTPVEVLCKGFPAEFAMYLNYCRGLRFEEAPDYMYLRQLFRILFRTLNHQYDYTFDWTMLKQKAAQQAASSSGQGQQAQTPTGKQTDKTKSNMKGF

Regarding `COc1ccccc1-n1c(-c2ccccc2C)cn2c3c(=O)[nH]c(=O)n(C)c3nc12`, the Activity in [1] is 89%; in experiment [2] it was 52%; in experiment [3] it was 96%; in experiment [4] it was 87%; in experiment [5] it was 83%; in experiment [6], 98%. The Activity is 109% in experiment [7]; 108% in experiment [8]; 90% in experiment [9]; 28% in experiment [10]; 111% in experiment [11]; 83% in experiment [12]. Moreover, the Activity in experiment [13] stood at 93%.

Consider `COc1ccccc1-n1c(-c2cc(O)ccc2C)cn2c3c(=O)[nH]c(=O)n(C)c3nc12`, for which the Activity was 93% in [14]; 95% in [15]; 94% in experiment [16]; 102% in experiment [17]; 85% in [19]; 94% in experiment [20]. The Activity in experiment [21] was determined as 51%; in experiment [22], 77%; in experiment [23] it was 89%; in experiment [24] it was 18%; in experiment [25], 77%; in [26], 21%. The Activity stood at 81% in [27] and 32% in experiment [28]. Moreover, half-maximal inhibition in [18] (IC50) was put at 1.2 nM.

By IC50 is commonly meant the concentration that gives 50% inhibition.
